Reference: ChEMBL document CHEMBL2417524, “Cytotoxic clerodane diterpenoids from the leaves and twigs of Casearia balansae” (J Nat Prod, 2013)

Assays:
[1] = tested on: WI-38; experiment: Cytotoxicity against human WI38 cells after 72 hrs by MTT assay; format: cell-based; settings: WI-38, 72 h
How it was run: (§1)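 Antiproliferative screen on cancer lines PC3, DU145, SKOV3 and A549 and on normal human WI-38 fibroblasts. Paclitaxel was the positive control and DMSO the negative control. IC50 in μM reported as the mean of duplicate measurements.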

[2] = tested on: PC-3; experiment: Cytotoxicity against human PC3 cells after 72 hrs by MTT assay; format: functional, cell-based; settings: PC-3, 72 h; how it was run: as §1
[3] = tested on: SK-OV-3; experiment: Cytotoxicity against human SKOV3 cells after 72 hrs by MTT assay; format: functional, cell-based; settings: SK-OV-3, 72 h; how it was run: as §1
[4] = tested on: A549; experiment: Cytotoxicity against human A549 cells after 72 hrs by MTT assay; format: functional, cell-based; settings: A549, 72 h; how it was run: as §1
[5] = tested on: DU-145; experiment: Cytotoxicity against human DU145 cells after 72 hrs by MTT assay; format: functional, cell-based; settings: DU-145, 72 h; how it was run: as §1

SMILES | IC50 [1] [µM] | IC50 [2] [µM] | IC50 [3] [µM] | IC50 [4] [µM] | IC50 [5] [µM]
C=CC(=C)CC[C@]1(C)[C@H]2C[C@H](OC(C)=O)C=C3[C@@H](OCC)O[C@H](OC(C)=O)[C@@]32[C@H](OC)C[C@@H]1C | 57.6 | 46.4 | 99.8 | 45.2 | 51.7
C=CC(=C)CC[C@]1(C)[C@H]2C[C@@H](OC(C)=O)C=C3[C@H](OC(C)=O)O[C@H](OC(C)=O)[C@@]32[C@H](OC)C[C@@H]1C | 13.3 | 4.7 | 6.2 | 7.1 | 4.3
C=CC(=C)CC[C@]1(C)[C@H]2C[C@H]3C[C@@H]4[C@H](OC(C)=O)O[C@H](O3)[C@@]42CC[C@@H]1C | 41 | 6.2 | 30.6 | 19.7 | 13.3
C=CC(=C)CC[C@]1(C)[C@H]2C[C@H]3C[C@@H]4[C@@H](OC(C)=O)O[C@H](O3)[C@@]42CC[C@@H]1C | 51 | 5.6 | 36.2 | 24 | 14.1
C=CC(=C)CC[C@]1(C)[C@H]2C[C@H](O)C[C@@H]3[C@H](OC(=O)CCC)O[C@H](OC(C)=O)[C@@]32CC[C@@H]1C | 58.1 | 7.2 | 25.3 | 13.9 | 67.2
C=CC(=C)CC[C@]1(C)[C@H]2C[C@H](OC(=O)C(C)CC)C=C3[C@@H](OCC)O[C@H](OC(C)=O)[C@@]32[C@H](O)C[C@@H]1C (relative stereo) | 60.2 | 46.9 | 15.3 | 49.8 | 14.8
C=CC(=C)CC[C@]1(C)[C@H]2CC(=O)C=C3[C@H](OC(C)=O)O[C@H](OC(C)=O)[C@@]32[C@H](OC)C[C@@H]1C (relative stereo) | 20.3 | 6.5 | 17.6 | 13.3 | 5.6
C=CC(=C)CC[C@]1(C)[C@H]2CC(=O)C=C3[C@H](OC(=O)CCC)O[C@H](OC(C)=O)[C@@]32[C@H](OC)C[C@@H]1C (relative stereo) | 14.8 | 4.6 | 7.2 | 11.3 | 7.2
C=C(C)[C@@H](C)C[C@@H](O)[C@@H](C)[C@H]1CC[C@@]2(C)[C@@H]3CCC4=C(C[C@]35O[C@@H]5C[C@]12C)C(=O)C=CC4(C)C (relative stereo) | 78.4 | 22.5 | 73.8 | 37.7 | 26.1
C=CC(=C)CC[C@]1(C)[C@H](C)CC[C@@]23[C@@H](OC(C)=O)O[C@H](OC(C)=O)[C@@H]2C[C@H](O)C[C@@H]13 (relative stereo) | 26.3 | 8.2 | 17.9 | 15.2 | 6.6
C=CC(=C)CC[C@]1(C)[C@H]2C[C@H](OC(=O)C(C)CC)C=C3[C@H](OC(C)=O)O[C@@H](OC(C)=O)[C@@]32[C@H](OC)C[C@@H]1C (relative stereo) | 13.3 | 5.6 | 7.2 | 7.9 | 4.8
C=CC(=C)CC[C@]1(C)[C@H]2C[C@@H](OC(C)=O)C[C@@H]3[C@H](OC(C)=O)O[C@H](OC(C)=O)[C@@]32CC[C@@H]1C (relative stereo) | 56.9 | 36.1 | 38.2 | 66.2 | 20
C=CC(=C)CC[C@]1(C)[C@H]2C[C@@H](O)C[C@@H]3[C@H](OC(=O)CCC)O[C@H](OC(C)=O)[C@@]32CC[C@@H]1C (relative stereo) | 21.1 | 6.3 | 10.2 | 16.2 | 5.8
C=CC(=C)CC[C@]1(C)[C@H]2C[C@@H](OC(C)=O)C=C3[C@@H](OCC)O[C@H](OC(C)=O)[C@@]32[C@H](OC)C[C@@H]1C (relative stereo) | 55.7 | 34.2 | 35.9 | 53.3 | 47.2
C=CC(=C)CC[C@]1(C)[C@H]2C[C@H](OC(=O)C(C)CC)C=C3[C@H](OC(C)=O)O[C@H](OC(C)=O)[C@@]32[C@H](O)C[C@@H]1C (relative stereo) | 9.8 | 4.5 | 5.1 | 5.7 | 4.3
C=CC(=C)CC[C@]1(C)[C@H]2C[C@H](OC(=O)C(C)CC)C=C3[C@H](OC(=O)CCC)O[C@H](OC(C)=O)[C@@]32[C@H](O)C[C@@H]1C (stereo partly drawn) [CASEAMEMBRIN A] | 19.6 | 10.5 | 8.7 | 15.7 | 5
CC(=O)O[C@H]1C(=O)[C@@]2(C)[C@H]([C@H](OC(=O)c3ccccc3)[C@]3(O)C[C@H](OC(=O)[C@H](O)[C@@H](NC(=O)c4ccccc4)c4ccccc4)C(C)=C1C3(C)C)[C@]1(OC(C)=O)CO[C@@H]1C[C@@H]2O [PACLITAXEL] | 0.05 | 0.02 | – | – | 0.04
